Assay outcomes (PubChem BioAssay)
MEKK3 PB1 HTS: modulators (inhibitors or enhancers) of MEK5 binding to human MEKK3 PB1 domain. binding response (% of control), % at 10 µM. 290,000 compounds, 1.4% hits. bead-based flow cytometry, Alexa488-MEK5 binding to MEKK3; actives lie on both sides; 0 = blocked by unlabeled MEK5, 100 = vehicle. Q99759;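 active = binding response more than 3 SD above or below the average of its plate-row segment, actives on both sides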;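 also: Alexa488 bead fluorescence after subtracting the streptavidin-only scavenger bead signal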
Target sequence (Q99759 whole entry, looked up, the tested form may be a part): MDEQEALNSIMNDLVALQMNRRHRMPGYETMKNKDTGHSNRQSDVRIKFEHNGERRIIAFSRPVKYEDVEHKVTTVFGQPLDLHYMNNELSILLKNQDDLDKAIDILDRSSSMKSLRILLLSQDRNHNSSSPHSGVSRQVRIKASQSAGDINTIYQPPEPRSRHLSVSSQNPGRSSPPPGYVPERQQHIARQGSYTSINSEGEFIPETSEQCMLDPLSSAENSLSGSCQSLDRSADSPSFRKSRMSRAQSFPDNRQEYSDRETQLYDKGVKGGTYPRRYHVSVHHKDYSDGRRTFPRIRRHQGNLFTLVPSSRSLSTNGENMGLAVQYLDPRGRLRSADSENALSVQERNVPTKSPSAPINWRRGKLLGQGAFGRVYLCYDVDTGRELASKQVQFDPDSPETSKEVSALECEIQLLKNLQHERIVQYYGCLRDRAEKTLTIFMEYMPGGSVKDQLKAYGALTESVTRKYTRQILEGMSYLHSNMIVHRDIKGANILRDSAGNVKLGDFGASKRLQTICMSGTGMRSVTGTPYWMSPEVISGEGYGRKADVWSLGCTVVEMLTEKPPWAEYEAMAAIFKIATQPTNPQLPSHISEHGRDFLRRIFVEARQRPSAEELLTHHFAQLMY
PREPL inh: inhibitors of human prolyl oligopeptidase-like enzyme PREPL. recombinant PREPL, fluorescence polarization activity-based probe. inhibition, % at 5.96 µM. 320,000 compounds, 0.68% hits; in the data active = inhibition above about 43%;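 also: 0% = enzyme with DMSO and 100% = wells lacking enzyme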
UBC13 polyUb: blocks human UBC13 polyubiquitin chain formation | P61088 | TR-FRET | inhibition, % at 20 µM | 330,000 compounds, 0.47% hits | AID 485273; in the data active = inhibition above about 45%, passing the limit was not always enough
MEKK2 WT-MEK5: raises or lowers MEK5 binding to wildtype human MEKK2 PB1 domain. binding response (% of control), % at 10 µM. 290,000 compounds, 1.1% hits. bead flow cytometry, Alexa488-MEK5 binding to MEKK2 WT; actives lie on both sides. AID 1531. Q9Y2U5; in the data active = binding response below about 67% or above about 130%
Apaf-1 inh: blocks human Apaf-1 apoptosome activity. reconstituted apoptosome caspase-3 activity, DEVD-Rh110 fluorescence. 330,000 compounds, 0.71% hits. inhibition, % at 20 µM; active = inhibition of at least 40% at 20 µM;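 also: plate controls were DMSO wells for no effect and DEVD-CHO caspase inhibitor wells for full effect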
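System – cell-free apoptosome with Apaf-1, procaspase-3 and caspase-9 · Buffer or medium – pH 7.5 Hepes buffer with CHAPS, BSA, DTT · Also added – cytochrome c with DEVD-Rh110 · Times – 30 min compound preincubation, 50 min activation, room temperature · Technique – Rh110 fluorescence intensity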
MEKK2mut PB1 HTS: signal of MEK5 binding to mutant human MEKK2 PB1 domain | bead flow cytometry, Alexa488-MEK5 binding to MEKK2 mutant | percent response, % at 10 µM | 290,000 compounds, 0.35% hits; in the data active = percent response above about 24%, passing the limit was not always enough
Apaf-1 inh conf: Apaf-1 inhibition, single-dose confirmed. shares compounds with Apaf-1 inh. reconstituted apoptosome, caspase-3 DEVD-Rh110 fluorescence. inhibition, % at 20 µM. 1,800 compounds, 25% hits. AID 504614;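 active = mean inhibition of at least 40% at 20 µM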;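 also: plate controls were DMSO wells for no effect and DEVD-CHO caspase inhibitor control wells for full effect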
Rh110 interf inh: interferes with Rh110 fluorescence, flagging false Apaf-1 inhibitors; shares compounds with Apaf-1 inh; Rh110 fluorescence interference, quenched caspase reaction; activation (fluorescence interference), % at 20 µM; 1,800 tested, under 10 active; AID 504615;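 active = signal rise of 40% or more at 20 µM, treated as a fluorescence artifact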
Fluor interf inh: shows fluorescence interference in the Apaf-1 inhibitor assay format; shares compounds with Apaf-1 inh; fluorescence interference counterscreen, Apaf-1 assay format; IC50, µM; 460 tested, under 10 active; call rule not given here
Active calls of the source: *; i = inactive; / = no result shown. An excerpt weighted towards active compounds, which were near 3.1% of everything screened.

SMILES	MEKK3 PB1 HTS	PREPL inh	UBC13 polyUb	MEKK2 WT-MEK5	Apaf-1 inh	MEKK2mut PB1 HTS	Apaf-1 inh conf	Rh110 interf inh	others
Cc1ccc(OCC(COCc2ccccc2)NC(C)C)cc1 (centres undefined)	/	-10.9	10.1	/	-19.8	/	/	/
CN(c1ccccc1)S(=O)(=O)c1cccc(NS(=O)(=O)c2cccc(C(=O)O)c2)c1	/	-3.7	-16.1	/	17.9	/	/	/
CCOC(=O)[C@@H]1[C@H]2COc3ccccc3[C@@H]2N2C(=O)N(c3cccc(Cl)c3)C(=O)[C@]12C	103.0	-31.3	7.6	102.0	21.4	-2.0	/	/
O=C(O)C1CCN(C(=O)c2ccccc2Cl)CC1	108.0	4.9	9.1	106.0	-19.7	4.0	/	/
CC1CN(CCC(=O)Nc2ccccc2F)CC(C)O1 (centres undefined)	106.0	2.7	-0.9	108.0	-8.5	14.0	/	/
COc1ccc(Cn2c(-c3ccc(OC)cc3)nc3ccccc32)cc1	98.0	-11.4	-7.0	97.0	3.6	2.0	/	/
Cc1cc2[nH]ncc2cc1NC(N)=S	103.0	4.9	-8.5	100.0	-7.5	0.0	/	/
Cc1ccc(CNc2ccc(O)cc2)cc1	/	/	-39.1	/	93.6*	/	10.7	7.5
COc1cccc(C(c2c(C)[nH]n(-c3ccccc3)c2=O)c2c(C)[nH]n(-c3ccccc3)c2=O)c1O	/	11.3	-21.7	/	94.4*	/	30.7	9.5
Cc1cc2cc(CNC(=O)c3ccc(S(=O)(=O)N(C)C)cc3)ccc2n1C	96.0	7.4	5.8	85.0	45.4*	-7.0	8.8	7.7
CCN(C(=O)c1coc(=O)c(Br)c1)c1ccc2c(c1)OCO2	102.0	36.4	-15.5	100.0	59.3*	5.0	18.0	-0.2
CN1CCN(C2=C(NS(=O)(=O)c3ccccc3)C(=O)c3ccccc3C2=O)CC1	99.0	22.1	-82.5	97.0	78.5*	1.0	44.8*	6.3	Fluor interf inh=>100
COc1ccc(C)cc1N(C(=O)c1snc(C(N)=O)c1N)C(C(=O)NC1CCCC1)c1ccc(F)cc1 (centres undefined)	102.0	-3.3	5.0	97.0	24.4	-10.0	/	/
COc1ccc2cc1Oc1ccc(cc1)C[C@H]1c3c(cc4c(c3Oc3cc5c(cc3OC)CCN(C)[C@@H]5C2)OCO4)CCN1C	103.0	-23.1	24.7	124.0	49.2*	11.0	18.2	-6.0
Cc1cccc(NC(=O)CSCC(=O)N(C)Cc2ccc(Cl)c(Cl)c2)c1	/	-4.1	27.5	/	62.6*	/	45.9*	12.2	Fluor interf inh=>100
CCC/C=C1/CCCOC(C(=O)NCc2ccc(S(C)(=O)=O)cc2)(C(F)(F)F)C1 (centres undefined)	103.0	-1.7	-3.6	101.0	-5.5	4.0	/	/
Cc1cc(NC(=O)CSCC(=O)Nc2ccc(C)c(C)c2)no1	/	13.8	-1.8	/	53.7*	/	3.5	-3.6
O=C(Nc1ccccn1)c1ccc(Cl)c(S(=O)(=O)N2CCOCC2)c1	102.0	5.8	-0.5	107.0	3.9	4.0	/	/
COc1ccc(NC(=O)CC2Nc3cccc4cccc(c34)NC2=O)cc1 (centres undefined)	102.0	22.7	-5.3	97.0	94.2*	0.0	11.1	1.0
O=C(CN1CCN(S(=O)(=O)c2ccccc2)CC1)N1CCCCC1	/	-1.4	-5.3	/	3.4	/	/	/
COc1ccc(/C=C(/NC(=O)c2ccco2)C(=O)N2CCCCCC2)cc1OC	102.0	-0.1	-13.9	105.0	-0.2	9.0	/	/
Oc1cccc2c(NC(=S)Nc3ccc(SC(F)F)cc3)cccc12	107.0	12.4	-3.6	106.0	53.2*	3.0	12.4	0.5
C#Cc1ccc([C@H]2C=C(C(=O)N3CCOCC3)O[C@@H](OCc3ccc(CO)cc3)C2)cc1	107.0	28.6	-9.6	105.0	6.3	9.0	/	/
